Results from ChEMBL document CHEMBL1125316, “New hydroxyethylamine HIV protease inhibitors that suppress viral replication” (J Med Chem, 1992).
≈ marks a conversion by molar mass, not a printed value. Calls of active or inactive are those of the source. The rule behind the calls is not given here. Starred links: 1 amine or outer side, 2 acyl side, 3 side chain; linkers in the order of their positions; H or OH if unused. Non-standard residues stand in square brackets, D forms with d. Residues, ends and D or L forms follow the SMILES beside them. ξ: configuration not given here. *: point of attachment. Pheψ(R-CH(OH)CH2N)Pro = O=C([C@@H]1CCCN1C[C@@H](O)[C@H](Cc1ccccc1)N[*:1])[*:2]; Pheψ(R-CHOHCH2N)ξPro = O=C(C1CCCN1C[C@@H](O)[C@H](Cc1ccccc1)N[*:1])[*:2]; Phe(3-Ph) = N[C@@H](Cc1cccc(-c2ccccc2)c1)C(=O)O; Bip = N[C@@H](Cc1ccc(-c2ccccc2)cc1)C(=O)O; 2Nal = N[C@@H](Cc1ccc2ccccc2c1)C(=O)O; hPhe = N[C@@H](CCc1ccccc1)C(=O)O; Boc = CC(C)(C)OC(=O)*

Key:
CCRF-CEM [1] = assay: Compound was evaluated for the inhibition of HIV infected CEM cells.; format: functional, Homo sapiens
Method in brief: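 CEM (CD4+ lymphocyte line) cultures infected with HTLV-IIIb at MOI 0.1. Compound added 1 h before inoculation; peptides re-dosed days 2 and 5 post-infection. Virus-induced CPE quantitated at day 7 by formazan dye. Controls were untreated, infected and compound-only cells. EC50 for 50% CPE inhibition by linear regression. AZT positive control.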

[2] = target: Human immunodeficiency virus type 1 protease (Human immunodeficiency virus 1, UniProt Q72874); assay: Binding affinity to HIV protease
Method in brief: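 Continuous fluorometric assay of HIV protease (6.2 nM enzyme) at pH 6.4 with substrate AntThrIleNlePhe(p-NO2)GlnArgNH2. Ki derived assuming pure competitive tight-binding inhibition, by nonlinear least-squares fit to Morrison's tight-binding equation.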

[3] = system: Simian immunodeficiency virus; assay: Compound was evaluated for the inhibition of SIV induced syncytia formation; format: functional, organism-based
Method in brief: (§1)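 CEM×174 cells pretreated 30 min with serial 2-fold inhibitor dilutions, then infected with cell-free SIVmac251. Fresh inhibitor added at 48 h. CPE scored as multinucleated giant cell appearance after 7-day incubation. IC50 is the concentration giving 50% CPE inhibition versus infected controls. AZT positive control.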

CCRF-CEM [4] = assay: Compound was evaluated at highest concentration (>10 uM) for the inhibition of HIV infected CEM cells; NA = not active; format: functional, cell-based; conditions: Homo sapiens
Method in brief: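 CEM (CD4+ lymphocyte) cells infected with HTLV-IIIb at MOI 0.1; compound added 1 h before inoculation, with extra doses on days 2 and 5 for metabolically unstable compounds such as peptides. Virus-induced CPE read at day 7 by formazan dye.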

[5] = system: Simian immunodeficiency virus; assay: Compound was evaluated at highest concentration (>10 syncytia formation; NA = not active; format: functional, organism-based; method in brief: as §1

Structure (SMILES) | Ki [2] [nM] | also measured
CC[C@H](C)[C@H](NC(=O)C1CCCN1C[C@@H](O)[C@H](Cc1ccccc1)NC(=O)[C@H](CC(N)=O)NC(=O)OCc1ccccc1)C(=O)N[C@@H](Cc1ccccc1)C(=O)OC (stereo partly drawn) | 1.7 | EC50 (CCRF-CEM [1]): 0.6 µg/mL (≈ 0.749 µM); IC50 [3]: 8000 nM
CC[C@H](C)[C@H](NC(=O)C1CCCN1C[C@@H](O)[C@H](Cc1ccccc1)NC(=O)[C@H](CC(N)=O)NC(=O)[C@H](CC(C)C)NC(=O)[C@H](CO)NC(C)=O)C(=O)N[C@H](C(=O)OC)C(C)C (stereo partly drawn) (Ac-SLN[Pheψ(R-CHOHCH2N)ξPro]IV-OMe) | 0.6 | Inhibition (CCRF-CEM [4]): inactive; IC50 [5]: Not Active
CC[C@H](C)[C@H](NC(=O)C1CCCN1C[C@@H](O)[C@H](Cc1ccccc1)NC(=O)[C@H](CC(N)=O)NC(=O)[C@H](CC(C)C)NC(=O)[C@H](CO)NC(C)=O)C(=O)N[C@@H](Cc1c[nH]c2ccccc12)C(=O)OC (stereo partly drawn) (Ac-SLN[Pheψ(R-CHOHCH2N)ξPro]IW-OMe) | 3.6 | –
CC[C@H](C)[C@H](NC(=O)C1CCCN1C[C@@H](O)[C@H](Cc1ccccc1)NC(=O)[C@H](CC(N)=O)NC(=O)[C@H](Cc1ccc2ccccc2c1)NC(=O)OC(C)(C)C)C(=O)N[C@H](C(=O)OC)C(C)C (stereo partly drawn) (Boc-[2Nal]N[Pheψ(R-CHOHCH2N)ξPro]IV-OMe) | 7.8 | –
CC[C@H](C)[C@H](NC(=O)C1CCCN1C[C@@H](O)[C@H](Cc1ccccc1)NC(=O)[C@H](CC(N)=O)NC(=O)OCc1ccccc1)C(=O)N[C@@H](Cc1ccc2ccccc2c1)C(=O)OC (stereo partly drawn) | 1.9 | –
CC[C@H](C)[C@H](NC(=O)C1CCCN1C[C@@H](O)[C@H](Cc1ccccc1)NC(=O)[C@H](CC(N)=O)NC(=O)c1ccc2ccccc2n1)C(=O)N[C@H](C(=O)OC)C(C)C (stereo partly drawn) | 2.5 | –
CC[C@H](C)[C@H](NC(=O)C1CCCN1C[C@@H](O)[C@H](Cc1ccccc1)NC(=O)[C@H](CC(N)=O)NC(=O)OCc1ccccc1)C(=O)N[C@H](C(=O)OC)C(C)C (stereo partly drawn) | 9.7 | –
CC[C@H](C)[C@H](NC(=O)C1CCCN1C[C@@H](O)[C@H](Cc1ccccc1)NC(=O)[C@H](CC(N)=O)NC(=O)[C@H](CC(C)C)NC(=O)[C@H](CO)NC(C)=O)C(=O)N[C@@H](Cc1ccccc1)C(=O)OC (stereo partly drawn) (Ac-SLN[Pheψ(R-CHOHCH2N)ξPro]IF-OMe) | 0.67 | –
CC[C@H](C)[C@H](NC(=O)C1CCCN1C[C@@H](O)[C@H](Cc1ccccc1)NC(=O)[C@H](CC(N)=O)NC(=O)[C@H](Cc1cccc(-c2ccccc2)c1)NC(=O)OC(C)(C)C)C(=O)N[C@H](C(=O)OC)C(C)C (stereo partly drawn) (Boc-[Phe(3-Ph)]N[Pheψ(R-CHOHCH2N)ξPro]IV-OMe) | 6.8 | –
CC[C@H](C)[C@H](NC(=O)C1CCCN1C[C@@H](O)[C@H](Cc1ccccc1)NC(=O)[C@H](CC(N)=O)NC(=O)[C@H](CC(C)C)NC(=O)OC(C)(C)C)C(=O)N[C@H](C(=O)OC)C(C)C (stereo partly drawn) (Boc-LN[Pheψ(R-CHOHCH2N)ξPro]IV-OMe) | 66 | –
CC[C@H](C)[C@H](NC(=O)C1CCCN1C[C@@H](O)[C@H](Cc1ccccc1)NC(=O)[C@H](CC(N)=O)NC(=O)c1ccc2ccccc2n1)C(=O)N[C@@H](Cc1ccccc1)C(=O)OC (stereo partly drawn) | 0.4 | –
CC[C@H](C)[C@H](NC(=O)C1CCCN1C[C@@H](O)[C@H](Cc1ccccc1)NC(=O)[C@H](CC(N)=O)NC(=O)OCc1ccccc1)C(=O)N[C@@H](Cc1ccccc1)C(=O)NC (stereo partly drawn) | 1.5 | EC50 (CCRF-CEM [1]): 0.3 µg/mL (≈ 0.375 µM); IC50 [3]: 4000 nM
CC[C@H](C)[C@H](NC(=O)C1CCCN1C[C@@H](O)[C@H](Cc1ccccc1)NC(=O)[C@H](CC(N)=O)NC(=O)c1ccc2ccccc2n1)C(=O)N[C@@H](Cc1ccccc1)C(=O)NC (stereo partly drawn) | 0.8 | EC50 (CCRF-CEM [1]): 0.13 µg/mL (≈ 0.158 µM); IC50 [3]: 4000 nM
CC[C@H](C)[C@H](NC(=O)C1CCCN1C[C@@H](O)[C@H](Cc1ccccc1)NC(=O)[C@H](CC(N)=O)NC(=O)[C@H](Cc1c(I)cc(O)cc1I)NC(=O)OC(C)(C)C)C(=O)N[C@H](C(=O)OC)C(C)C (stereo partly drawn) | 131 | –
CC[C@H](C)[C@H](NC(=O)C1CCCN1C[C@@H](O)[C@H](Cc1ccccc1)NC(=O)[C@H](CC(N)=O)NC(=O)[C@H](CC(C)C)NC(=O)[C@H](CO)NC(C)=O)C(=O)N[C@@H](Cc1ccc2ccccc2c1)C(=O)OC (stereo partly drawn) (Ac-SLN[Pheψ(R-CHOHCH2N)ξPro]I[2Nal]-OMe) | 5.1 | –
CC[C@H](C)[C@H](NC(=O)[C@@H]1CCCN1C[C@@H](O)[C@H](Cc1ccccc1)NC(=O)[C@H](CC(N)=O)NC(=O)[C@H](CC(C)C)NC(=O)[C@H](CO)NC(C)=O)C(=O)N[C@H](C(=O)OC)C(C)C (Ac-SLN[Pheψ(R-CH(OH)CH2N)Pro]IV-OMe) | 0.24 | –
CC[C@H](C)[C@H](NC(=O)C1CCCN1C[C@@H](O)[C@H](Cc1ccccc1)NC(=O)[C@H](CC(N)=O)NC(=O)c1ccc2ccccc2n1)C(=O)N[C@@H](Cc1ccc2ccccc2c1)C(=O)OC (stereo partly drawn) | 0.5 | –
CC[C@H](C)[C@H](NC(=O)C1CCCN1C[C@@H](O)[C@H](Cc1ccccc1)NC(=O)[C@H](CC(N)=O)NC(=O)OCc1ccccc1)C(=O)NCCc1ccccn1 (stereo partly drawn) | 71 | –
CC[C@H](C)[C@H](NC(=O)[C@@H]1CCCN1C[C@@H](O)[C@H](Cc1ccccc1)NC(=O)[C@H](CC(N)=O)NC(=O)OCc1ccccc1)C(=O)N[C@@H](Cc1ccccc1)C(=O)OC | 1 | EC50 (CCRF-CEM [1]): 0.31 µg/mL (≈ 0.387 µM); IC50 [3]: 4000 nM
CC[C@H](C)[C@H](NC(=O)C1CCCN1C[C@@H](O)[C@H](Cc1ccccc1)NC(=O)[C@H](CC(N)=O)NC(=O)[C@H](CCc1ccccc1)NC(=O)OC(C)(C)C)C(=O)N[C@H](C(=O)OC)C(C)C (stereo partly drawn) (Boc-[hPhe]N[Pheψ(R-CHOHCH2N)ξPro]IV-OMe) | 20 | –
CC[C@H](C)[C@H](NC(=O)C1CCCN1C[C@@H](O)[C@H](Cc1ccccc1)NC(=O)[C@H](CC(N)=O)NC(=O)[C@H](CC(C)C)NC(C)=O)C(=O)N[C@H](C(=O)OC)C(C)C (stereo partly drawn) (Ac-LN[Pheψ(R-CHOHCH2N)ξPro]IV-OMe) | 4 | –
CC[C@H](C)[C@H](NC(=O)C1CCCN1C[C@@H](O)[C@H](Cc1ccccc1)NC(=O)[C@H](CC(N)=O)NC(=O)[C@H](Cc1ccc(-c2ccccc2)cc1)NC(=O)OC(C)(C)C)C(=O)N[C@H](C(=O)OC)C(C)C (stereo partly drawn) (Boc-[Bip]N[Pheψ(R-CHOHCH2N)ξPro]IV-OMe) | 14 | –
CC[C@H](C)[C@H](NC(=O)C1CCCN1C[C@@H](O)[C@H](Cc1ccccc1)NC(=O)[C@H](CC(N)=O)NC(=O)c1ccc2ccccc2n1)C(=O)NCCc1ccccn1 (stereo partly drawn) | 13 | EC50 (CCRF-CEM [1]): 0.19 µg/mL (≈ 0.248 µM); IC50 [3]: 4000 nM
CC[C@H](C)[C@H](NC(=O)C1CCCN1C[C@@H](O)[C@H](Cc1ccccc1)NC(=O)[C@H](CC(N)=O)NC(=O)OC(C)(C)C)C(=O)N[C@H](C(=O)OC)C(C)C (stereo partly drawn) | 440 | –
CC[C@H](C)[C@H](NC(=O)C1CCCN1C[C@@H](O)[C@H](Cc1ccccc1)NC(=O)[C@H](CC(N)=O)NC(=O)[C@H](CC(C)C)NC(=O)[C@H](CO)NC(C)=O)C(=O)N[C@@H](CCc1ccccc1)C(=O)OC (stereo partly drawn) (Ac-SLN[Pheψ(R-CHOHCH2N)ξPro]I[hPhe]-OMe) | 1.26 | –
CC[C@H](C)[C@H](NC(=O)[C@@H]1CCCN1C[C@@H](O)[C@H](Cc1ccccc1)NC(=O)[C@H](CC(N)=O)NC(=O)c1ccc2ccccc2n1)C(=O)N[C@@H](Cc1ccccc1)C(=O)OC | 0.1 | –
